Bioassay records from PubChem.
CHO-K1 Ca ag – nonselective activator or artifact in parental CHO-K1 cells; 0.48% of 360,000 active; activation, % at 3 µM; Fluo-8 calcium fluorescence; scaled to maximal ATP response, vehicle zero; AID 602248; in the data active means activation above about 15%;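 further: untransfected CHO-K1 host cells lacking M1 receptor as counterscreen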
M5 PAM – positive allosteric modulators of human muscarinic M5 receptor | P08912 | activation, % at 3 µM | AID 624038 | 0.3% of 360,000 active | CHO-K1 hM5, Fluo-8 calcium, ACh EC20 PAM; 0% = ACh EC20, 100% = ACh EC100;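 active means activation above the run cutoff, the mean activation of all test compounds plus 3 SD, cut at about 18% in these data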
Target sequence (P08912 whole entry, looked up): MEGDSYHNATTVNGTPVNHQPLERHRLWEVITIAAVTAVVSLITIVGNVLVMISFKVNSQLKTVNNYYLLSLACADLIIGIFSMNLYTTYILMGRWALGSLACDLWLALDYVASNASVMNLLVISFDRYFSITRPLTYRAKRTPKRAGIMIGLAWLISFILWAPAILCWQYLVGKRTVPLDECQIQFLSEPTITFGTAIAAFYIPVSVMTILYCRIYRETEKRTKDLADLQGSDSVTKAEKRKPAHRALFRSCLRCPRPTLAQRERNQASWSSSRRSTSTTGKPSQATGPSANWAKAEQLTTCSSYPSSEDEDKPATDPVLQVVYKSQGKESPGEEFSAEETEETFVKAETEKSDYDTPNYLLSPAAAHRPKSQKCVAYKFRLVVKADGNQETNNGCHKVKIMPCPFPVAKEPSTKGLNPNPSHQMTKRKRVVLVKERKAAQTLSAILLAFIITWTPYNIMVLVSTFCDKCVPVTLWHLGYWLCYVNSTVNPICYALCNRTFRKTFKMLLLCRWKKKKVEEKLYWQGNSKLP
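Replicates: One well per compound, no replicates | System: Human M5 receptor in CHO-K1 cells | Benchmarks: Low control EC20 acetylcholine (0%), high control EC100 acetylcholine (100%) | Probe or stimulus: Acetylcholine, EC20 level | Times: Fluo-8 loading 80 min at 37 °C plus 30 min room temperature | Signal: Intracellular calcium via Fluo-8 fluorescence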
CHO-K1 Ca antag – counter-screen for M1 antagonists: effect in parental CHO-K1 cells | ATP-induced calcium, Fluo-8 fluorescence | inhibition, % at 3 µM | 0.6% of 360,000 active | AID 602250;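 active means inhibition above a per-plate cutoff, the plate's mean sample inhibition plus 3 SD, cut at about 24% in these data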;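 further: 0% = DMSO plus EC80 ATP and 100% = DMSO alone without ATP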
CHRM5 agonist – agonists of human muscarinic M5 receptor (CHRM5) | P08912 | CHO-K1 hM5 cells, Fluo-8 calcium fluorescence; 0% DMSO wells, 100% maximal acetylcholine response | activation, % at 3 µM | 0.19% of 360,000 active | AID 624037;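 active means activation above the run's mean over test compounds plus 3 SD, cut at about 23% in these data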;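 further: signal is peak over basal fluorescence ratio across the kinetic read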
CHO-K1 Ca PAM – counter-screen for M1 PAMs: effect in parental CHO-K1 cells; ATP EC20, Fluo-8 calcium fluorescence; 0% at ATP EC20, 100% at ATP max; activation, % at 3 µM; 0.02% of 360,000 active;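 active means activation above the run cutoff, the mean activation of all test compounds plus 3 SD, cut at about 40% in these data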;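 further: peak over basal fluorescence ratio in a 140 s read after ATP addition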
M5 antag – CHRM5 antagonism in calcium assay | P08912 | CHO-hM5 cells, Fluo-8 calcium fluorescence, ACh EC80 | inhibition, % at 3 µM | 0.59% of 360,000 active | AID 624040;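 active means inhibition above a per-plate cutoff, the mean of that plate's test compounds plus 3 SD, cut at about 27% in these data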;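 further: 0% = acetylcholine EC80 with DMSO and 100% = DMSO without agonist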
Numbers without * were called inactive. An excerpt weighted towards active compounds, which were near 1.7% of everything screened.

SMILES	CHO-K1 Ca ag	M5 PAM	CHO-K1 Ca antag	CHRM5 agonist	CHO-K1 Ca PAM	M5 antag
COc1ccc(Cl)cc1NC(=O)CN(C)C(=O)c1cc(-c2ccncc2)nc2ccccc12	9.5	-25.1	3.3	2.8	-4.9	27.4*
COc1cccc(-c2c(C(=O)N/N=C/c3sccc3C)nnn2-c2nonc2N)c1	5.9	-3.3	-2.3	5.8	-1.3	10.3
CCCCCCn1c2c(c(=N)c3c1CCC3)CCC2	0.4	-1.1	-8.4	-4.0	12.3	8.3
COC(=O)c1cc(NC(=O)Cc2ccccc2[N+](=O)[O-])cc(C(=O)OC)c1	15.4*	-4.0	3.3	4.8	2.3	0.5
COc1ccc2c(c1)c(C(C)=O)c(C)n2C	19.0*	-1.4	2.7	0.9	13.8	2.5
CO/N=C/CC(=O)Nc1ccc(F)cc1F	0.1	1.7	-24.6	1.4	21.4	-4.2
COc1ccccc1CCNS(=O)(=O)c1cn(C)c(=O)n(C)c1=O	1.0	3.6	-24.9	1.4	19.7	-2.1
N=c1c(C(=O)NCC2CCCO2)cc2c(=O)n3ccccc3nc2n1Cc1ccco1 (stereo unspecified)	-0.1	4.4	0.8	-5.5	4.3	4.0
COC(=O)[C@H](CCSC)NC(=O)Nc1ccc(C(C)=O)cc1	0.8	0.7	-7.6	-0.2	1.1	-6.7
CCOc1ccccc1OC(=O)c1ccco1	-0.3	3.0	27.3*	-1.5	-5.7	-2.3
COc1ccc(CNCCNC(=O)c2cccs2)cc1OC	-0.1	-4.2	-13.5	-2.5	5.9	13.0
Fc1ccc(-c2nc3c(Cl)cc(C(F)(F)F)cn3c2Cc2cccc(Cl)c2)cc1	-0.6	1.8	33.1*	1.2	-5.5	-7.1
O=C(Nc1ccc(Cl)c(Cl)c1)Nc1ccon1	10.6	-21.0	19.9	7.8	-19.6	10.4
O=C(NP(=O)(N1CCCC1)N1CCCC1)C1=C(N2CCOCC2)/C(=C/c2cccc([N+](=O)[O-])c2)CC1	17.2*	0.3	6.8	0.2	8.1	-0.3
Cc1ccc(SCC(=O)OCC(=O)N(C)CC(=O)Nc2ccc(F)cc2)cc1C	45.6*	11.2	-15.6	49.9*	18.3	-7.4
Cc1ccc2c(C(=O)CNc3nncs3)c(C)[nH]c2c1	1.5	6.4	-11.3	3.0	5.6	-5.8
O=C(CCNS(=O)(=O)c1ccc(Br)s1)NC1CCCC1	1.8	-7.1	-21.0	-1.2	8.1	13.5
NNC(=O)c1cc(C23CC4CC(CC(C4)C2)C3)[nH]n1	17.2*	1.3	2.3	1.1	-8.2	-0.1
O=C(c1ccc(C#CC2(O)CCCCC2)cc1)N1CCN(Cc2ccccc2)CC1	3.1	-3.5	3.6	-0.7	12.4	-4.2
NCCNC(=O)c1c(O)c2cccc3c2n(c1=O)CCC3	0.5	-1.9	-5.1	2.4	-0.7	4.6
Cc1cccc(C(=O)NCc2nnc(SCc3ccc(F)cc3)n2C)c1	1.4	-0.7	-5.1	-0.6	3.8	-11.3
O=C(Nc1ccc(Cl)c(Cl)c1)Nc1ccccc1O	13.0	-24.7	24.6*	3.4	-9.1	42.5*
Cc1ccc(F)c(CNC(=O)C2CCC(=O)N(Cc3ccccn3)C2)c1F (stereo unspecified)	0.3	3.3	26.8*	-1.8	0.0	8.6
Cc1c(C(c2ccccc2)c2c(C)n(C)n(-c3ccccc3)c2=O)c(=O)n(-c2ccccc2)n1C	0.7	11.9	-5.6	0.5	14.5	-7.0
O=C(/C=C/c1ccccc1)CC(O)(c1ccccc1)C(F)(F)C(F)F (stereo unspecified)	17.2*	-9.5	-6.6	-5.9	23.5	6.6
SMILES	CHO-K1 Ca ag	M5 PAM	CHO-K1 Ca antag	CHRM5 agonist	CHO-K1 Ca PAM	M5 antag
O=C(CNS(=O)(=O)c1cccc2nonc12)NCc1ccc(F)cc1	0.6	-2.0	-10.1	-12.0	23.2	-1.0
Cc1c(Cl)c(=O)oc2cc(OCC(=O)NCc3cccs3)ccc12	0.5	21.4*	6.5	0.5	-10.9	-27.8
COc1cc(/C=N/NC(=O)c2ccccn2)ccc1OC(=O)c1ccccc1Br	3.0	-10.1	27.5*	-2.9	-7.0	7.7
COCCNC(=O)C1(C)CCCN(C(=O)c2cccc3ccccc23)C1 (stereo unspecified)	-0.6	-5.5	4.8	0.5	-7.2	29.7*
COc1ccc(S(=O)(=O)N(CC(=O)NCc2ccco2)c2ccc(C)cc2)cc1OC	0.5	4.0	-7.6	-3.0	9.5	5.9
COc1ccc(NC(=S)NCCc2ccc(S(N)(=O)=O)cc2)c(OC)c1	4.5	-20.2	12.0	0.0	2.3	27.1*
Cc1nc2c(sc(=S)n2Cc2ccco2)c(=O)n1CC(=O)Nc1ccccc1	2.8	-4.9	-17.1	-3.3	17.8	18.0
CCOc1ccc(N2CC(C(=O)Nc3ccc(S(=O)(=O)N4CCCC4)cc3)CC2=O)cc1 (stereo unspecified)	-0.2	-6.6	-10.3	-4.4	10.6	-0.4
COCCN1CCC(CNCc2c(C(=O)N3CCCCC3)nc3c(C)cccn23)C1 (stereo unspecified)	-0.4	23.0*	2.0	6.3	-2.8	-2.9
CC(C)OC(=O)c1cc(C(=O)c2cc(F)ccc2O)coc1=N	0.2	13.0	4.9	12.7	16.1	-6.3
NC(=O)NC(=O)COC(=O)CC12CC3CC(CC(C3)C1)C2	0.5	20.2*	-11.5	1.0	13.8	-7.8
COc1ccccc1CNC(=O)C1CC(c2ccccc2[N+](=O)[O-])=NO1 (stereo unspecified)	-0.5	20.7*	5.5	-0.1	-15.0	-5.9
Cc1ccc(N2C(=O)c3cccc4c(N)ccc(c34)C2=O)c2cccnc12	22.6*	-12.0	13.6	37.8*	-9.4	3.8
CC(C)Cc1ccc(C(C)C(=O)Nc2ccccc2O)cc1 (stereo unspecified)	38.2*	-25.4	45.8*	40.7*	-8.4	50.5*
O=C(Nc1ccc2c(c1)CCCN2C(=O)c1cccs1)c1c(F)cccc1F	5.0	13.0	-15.2	-1.6	10.8	-8.9
CCOC(=O)CN1C(=O)N[C@@H](c2cccc(C(F)(F)F)c2)C(C(C)=O)=C1C	0.1	-0.7	-0.6	0.4	-5.8	-0.9
CC1CCC(NC(=O)COC(=O)c2ccc3ncsc3c2)CC1 (stereo unspecified)	0.0	1.9	-19.8	0.5	12.8	2.4
CC(CCC(C)C(C)(C)C)[C@@H]1CC[C@H]2C3C[C@H](OS(O)(=S)=S)[C@H]4C[C@H](OS(O)(=S)=S)[C@@H](OS(O)(=S)=S)C[C@]4(C)[C@H]3CC[C@]12C (stereo partly specified) (tested in a mixture with another compound)	23.6*	-26.8	-20.6	20.7	46.2*	12.5
O=C1C(CCCNC(=S)NCc2ccccc2)NC(=S)N1Cc1ccccc1 (stereo unspecified)	19.1*	-4.5	3.9	-0.8	15.8	7.4
CNC(=O)CSc1nnc(-c2ccco2)n1-c1ccc(C)cc1	0.2	5.1	-8.4	-4.6	14.7	2.3
COc1cc(/C=N/n2cnnc2)ccc1Oc1nc(Cl)ncc1F	0.3	-2.9	-1.8	-1.2	-9.8	3.6
CC1CCCCN1CC(=O)c1c(N)n(Cc2ccccc2)c(=O)n(C)c1=O (stereo unspecified)	0.1	3.2	-12.8	-15.7	11.8	1.3
